Converted amounts (≈) assume the structure as drawn.

The nature of series [1]: Half-life at pH 7.4. It is filed as ADME. To be noted: buffer. In a few lines: (§1)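 Stability at ambient temperature (20 °C) in acetonitrile/phosphate buffer (1:3) adjusted to the stated pH. Initial compound concentration is 1 × 10⁻³ to 3 × 10⁻⁴ M. Loss is followed by reverse-phase C18 HPLC with UV detection at 280 nm. t1/2 comes from linear regression of ln(concentration) vs time (h).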

Series [2] in a line: Half-life at pH 1.0. It is filed as ADME. To be noted: buffer. In a few lines: as §1
Series [3] can be described thus: Dissociation constant at 37 degree Centigrade. It is filed as physicochemical.
Series [4] relates to Canis familiaris. The series is described as follows: Percent inhibition of histamine-stimulated gastric acid secretion in Heidenhain pouch dog after intraduodenal administration of compound (1 umol/kg). It is filed as functional, Canis lupus familiaris, Stomach. In a few lines: (§2)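 Heidenhain pouch dog with i.v. histamine at 0.5 μmol/(kg·h). Juice is collected every 15 min and acid output is found by titration to pH 7.4. Compound is given intraduodenally via a chronic duodenal cannula at submaximal plateau. Value is peak inhibition or mean plateau inhibition over 1 to 2½ h, mean of n = 4 dogs ± SEM.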

Series [5] deals with Rattus norvegicus. The series is described as follows: Inhibition of histamine-stimulated gastric acid secretion in lumen perfused anesthetized rat after intraduodenal administration. It is filed as functional. To be noted: Stomach. In a few lines:
(§3)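 Anaesthetized rat with stomach lumen perfusion. Effluent H⁺ activity is monitored continuously with a microflow glass electrode. Secretion is driven by i.v. histamine infusion at 0.25 μmol/(kg·min). Inhibitor is given i.v. or i.d. once a submaximal plateau is reached. % inhibition compares peak inhibition with the pre-dose plateau. ED50 uses three dose levels, three animals per dose.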

Series [6] has as its system Rattus norvegicus. The series is described as follows: Inhibition of histamine-stimulated gastric acid secretion in lumen perfused anesthetized rat after intravenous administration. To be noted: Stomach. It is filed as functional. In a few lines: as §3
For series [7], the system named is Canis familiaris. The series is described as follows: Inhibition of histamine-stimulated gastric acid secretion in conscious Heidenhain pouch dog after intravenous administration. It is filed as functional. Particulars: Canis lupus familiaris, Stomach. In a few lines: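 Conscious dog with a Heidenhain pouch made 1-3 years earlier. Acid secretion is stimulated by i.v. histamine at 0.5 μmol/(kg·h). Juice is collected by gravity every 15 min and titrated to pH 7.4 with 0.1 N NaOH. Inhibitor is given i.v. at submaximal plateau. % inhibition compares the peak-inhibition sample with the pre-dose sample. ED50 uses three doses × three dogs, with 95% confidence limits (n = 9).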

Series [8] in a line: Partition coefficient at 37 degrees Celsius at pH 7.4. It is filed as physicochemical. Particulars: octanol/water.
Series [9] can be described thus: Dissociation constant at 37 degrees Centigrade. It is filed as physicochemical.
For series [10], the system named is Rattus norvegicus. The series can be described thus: Inhibition of histamine-stimulated gastric acid secretion in lumen perfused anesthetized rat after intravenous administration; Poor solubility. It is filed as functional, organism-based. To be noted: Stomach. In a few lines: as §3
Series [11] in a line: Partition coefficient at 37 degree Celsius at pH 7.4. It is filed as physicochemical. To be noted: octanol/water.
The subject of series [12] is Canis familiaris. The series is described as follows: Percent inhibition of histamine-stimulated gastric acid secretion in Heidenhain pouch dog after intraduodenal administration of compound (2 umol/kg). It is filed as functional, Canis lupus familiaris, Stomach. In a few lines: as §2
The nature of series [13]: Solubility in water at pH 10.
In series [14] the test system is Rattus norvegicus. The series can be described thus: Inhibition of histamine-stimulated gastric acid secretion in lumen perfused anesthetized rat after intravenous administration of 1 umol/kg. It is filed as functional. To be noted: Stomach. In a few lines:
as §3

Series [15] concerns Rattus norvegicus. The series is described as follows: Inhibition of histamine-stimulated gastric acid secretion in lumen perfused anesthetized rat after intravenous administration of 1 umol/kg. It is filed as functional. Particulars: Stomach. In a few lines:
as §3

`COc1ccc2[nH]c([S+]([O-])Cc3ncc(C)c(N(C)C)c3Cl)nc2c1` (stereo not given): the results for the half-life in series [1] and in series [2] were 432 h and 1 min, respectively. In [3], this compound gave a pKa of 5.92. The same compound came in with an Inhibition in the series on Canis familiaris [4] of 67%. Also, the ED50 in the series on Rattus norvegicus [5] was determined as 1.48 µmol/kg; in the series on Rattus norvegicus [6] it was 0.34 µmol/kg.

As to `COc1ccc2[nH]c([S+]([O-])Cc3ncc(C)c(N4CCCC4)c3Cl)nc2c1` (stereo not given), in series [1], the half-life is 60 h. In the series on Canis familiaris [7], it took a dose of 0.57 µmol/kg to reach the 50% effect level (ED50).

`COc1ccc2[nH]c([S+]([O-])Cc3nccc(N(C)C)c3Cl)nc2c1` (stereo not given) showed a half-life in series [1] of 17 h. Also, the ED50 in the series with Canis familiaris [7] came to 0.26 µmol/kg; with Rattus norvegicus [5] it was 0.38 µmol/kg; in the series on Rattus norvegicus [6], 0.44 µmol/kg.

As to `COc1ccc2[nH]c([S+]([O-])Cc3ncc(C)c(N4CCOCC4)c3Cl)nc2c1` (stereo not given), the half-life in [1] is more than 3000 h. The compound also gave a pKa in series [3] of 5.32.

For `COc1ccc2[nH]c([S+]([O-])Cc3nccc(N4CCCCC4)c3Br)nc2c1` (stereo not given), the half-life in series [1] is 300 h. Besides, in the series on Rattus norvegicus [6], the ED50 is 0.85 µmol/kg.

For `COc1ccc2[nH]c([S+]([O-])Cc3nccc(N4CCOCC4)c3F)nc2c1` (stereo not given), the half-life in series [1] was 144 h. For the same compound, the pKa in series [3] was determined as 5.89. For the same compound, the ED50 in the series with Rattus norvegicus [5] was 3.2 µmol/kg.

For `COc1ccc2[nH]c([S+]([O-])Cc3cc(N4CCOCC4)c(F)cn3)nc2c1` (stereo not given), the half-life in series [1] is 418 h. In [3], this compound returned a pKa of 5.72. Also, the results for the ED50 in the series with Canis familiaris [7] and with Rattus norvegicus [5] were 5.07 µmol/kg and 0.65 µmol/kg, respectively.

Take `COc1ccc2[nH]c([S+]([O-])Cc3ncc(C)c(OC)c3C)nc2c1` (stereo not given) [OMEPRAZOLE]: the half-life in series [1] was 456 h; in series [2], 2 min. The compound also displayed a logD in series [8] of 2.18. The pKa in series [9] turned out to be 6.29. In the series with Canis familiaris [4], this compound gave an Inhibition of 53%. Besides, in the series with Canis familiaris [7], the 50% effect level (ED50) was put at a dose of 0.2 µmol/kg.

In the case of `COc1ccc2[nH]c([S+]([O-])Cc3cc(N(C)C)c(Cl)cn3)nc2c1` (stereo not given), in series [1], the half-life is 96 h. The ED50 with Canis familiaris [7] was 0.77 µmol/kg; in the series with Rattus norvegicus [6], 1.32 µmol/kg.

Turning to `COc1ccc2[nH]c([S+]([O-])Cc3nccc(N(C)C)c3F)nc2c1` (stereo not given), the half-life in series [1] was 11 h. Also, in series [3], the pKa was determined as 7.12.

On to `COc1ccc2[nH]c([S+]([O-])Cc3nccc(N4CCCC4)c3Cl)nc2c1` (stereo not given), for which, in series [1], the half-life was 36 h. This compound also returned a pKa in series [3] of 7.58. For the same compound, the ED50 entry with Rattus norvegicus [10] is “Poor solubility”.

As to `COc1ccc2[nH]c([S+]([O-])Cc3nccc(N4CCOCC4)c3Cl)nc2c1` (stereo not given), the half-life was 1300 h in series [1] and 1 min in [2]. Besides, in series [3], the pKa is 5.28. This compound also displayed a logD in [11] of 1.81. For the same compound, in the series with Canis familiaris [12], the Inhibition was 48%. Moreover, the ED50 with Canis familiaris [7] turned out to be 1.01 µmol/kg; in the series with Rattus norvegicus [5], 1.14 µmol/kg. The same compound gave a solubility in [13] of 15 mg/mL (≈ 36.9 mM).

Turning to `COc1ccc2[nH]c([S+]([O-])Cc3cc(N(C)C)c(F)cn3)nc2c1` (stereo not given), the half-life in series [1] is 26 h. Further, in [3], the pKa was found to be 6.96. The compound also registered an inhibition in vivo at 1 µmol/kg in the series with Rattus norvegicus [14] of 37%.

In the case of `COc1ccc2[nH]c([S+]([O-])Cc3ncc(C)c(N4CCCCC4)c3Cl)nc2c1` (stereo not given), the half-life in series [1] is 444 h. In the series on Rattus norvegicus [5], this compound yielded an ED50 of 2.51 µmol/kg.

In [1], `COc1ccc2[nH]c([S+]([O-])Cc3cc(N(C)C)c(Br)cn3)nc2c1` (stereo not given) had a half-life of 101 h. This compound had a pKa in series [3] of 5.8. Also, the ED50 is 1.75 µmol/kg in the series with Rattus norvegicus [5] and 0.26 µmol/kg with Rattus norvegicus [6].

As to `COc1ccc2[nH]c([S+]([O-])Cc3cc(N4CCCC4)c(Br)cn3)nc2c1` (stereo not given), in series [1], the half-life is 49 h. Besides, the pKa in series [3] worked out at 6.92.

Compound `COc1ccc2[nH]c([S+]([O-])Cc3cc(N4CCCCC4)c(Br)cn3)nc2c1` (stereo not given) showed a half-life in series [1] of 864 h. The compound further displayed a pKa in series [3] of 5.4. Further, the ED50 was determined as 2.94 µmol/kg in the series with Canis familiaris [7] and 1.05 µmol/kg in the series on Rattus norvegicus [5].

In the case of `COc1ccc2[nH]c([S+]([O-])Cc3nccc(N4CCCCC4)c3Cl)nc2c1` (stereo not given), the half-life in [1] was 175 h. The compound further came in with a pKa in series [3] of 5.95. Further, the ED50 came to 1.16 µmol/kg in the series with Canis familiaris [7] and 7.72 µmol/kg in the series on Rattus norvegicus [5].

Regarding `COc1ccc2[nH]c([S+]([O-])Cc3cc(N4CCOCC4)c(Br)cn3)nc2c1` (stereo not given), the inhibition in vivo at 1 µmol/kg in the series on Rattus norvegicus [15] was 14%.

The half-life is the time needed for the level to fall by half in the phase considered. Low readings indicate fast loss, high ones slow loss. As a reminder, the pKa is the negative logarithm of the acid dissociation constant. The Inhibition is the relative decrease from the control value, in per cent. Higher therefore signals strong suppression. As a reminder, the ED50 is the midpoint of the dose-response relation. Usually logD stands for lipophilicity at a set pH, counting ionised and neutral species. The solubility is how much of the substance goes into solution per volume. As usually defined, the inhibition in vivo is the drop in the measured response relative to a control, in per cent. High values mean strong suppression, low ones little suppression.

Source of the values: ChEMBL document CHEMBL1124570, “2-[[(4-Amino-2-pyridyl)methyl]sulfinyl]benzimidazole H+/K+-ATPase inhibitors. The relationship between pyridine basicity, stability, and activity” (J Med Chem, 1989).
